Shown are actives, neighbours in structure and some others; about 3.5% of the full set was active somewhere.
RGS4 act: RGS4 potentiation or activation. AID 463111. HEK293 M3R/inducible RGS4, carbachol calcium flux Fluo4; stronger effect = lower value. B-score at 10 µM. hit rate 0.92% among 310,000;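 active = B-score of the integrated calcium signal more than 4 SD below the library mean, with starting fluorescence not abnormally high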;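 note: negative B-score means reduced calcium response which marks RGS4 activation or potentiation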
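Reagent: ECmax carbachol challenge; Test system: M3R-expressing HEK293 line, RGS4 induced by doxycycline; Schedule: overnight RGS4 induction, 30 min dye load 37 °C, 20 min compound RT; Detection: calcium dye Fluo4 fluorescence; Read-out: Agonist-evoked peak-minus-minimum fluorescence over baseline, integrated ratio, B score.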
MrgX1 agonist: activates human MrgX1 receptor signaling | MrgX1-HEK293 cells, Fluo-4 calcium fluorescence, agonist mode; stronger effect = higher value | Q96LB2 | hit rate 0.44% among 310,000 | B-score at 10 µM;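 active = calcium response B-score plate-corrected fluorescence ratio at least 3 library SD, with starting fluorescence B-score inside 5 SD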
Target sequence (Q96LB2 whole entry, looked up): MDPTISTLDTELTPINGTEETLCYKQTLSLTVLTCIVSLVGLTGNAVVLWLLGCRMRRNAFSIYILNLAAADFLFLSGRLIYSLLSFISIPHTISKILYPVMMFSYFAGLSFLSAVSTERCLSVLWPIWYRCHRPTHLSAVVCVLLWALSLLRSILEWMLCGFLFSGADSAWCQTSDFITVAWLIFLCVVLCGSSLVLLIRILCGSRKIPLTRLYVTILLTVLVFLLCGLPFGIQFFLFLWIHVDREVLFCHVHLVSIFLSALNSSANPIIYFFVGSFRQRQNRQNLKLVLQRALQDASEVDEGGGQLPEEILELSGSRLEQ
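Test system: HEK293 cells stably expressing human MrgX1 receptor; Input: fifteen thousand cells per well; Dosing: compound delivered in addition one of three; Schedule: overnight seeding, then 1 h dark dye loading; Technique: Fluo-4 NW calcium fluorescence; Measure: B-scored fluorescence response ratio; Controls: positive and negative controls per plate.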
MrgX1 antagonist: antagonists of human MrgX1 receptor; Q96LB2; MRGX1-HEK293 calcium flux, Fluo-4, BAM8-22 antagonism; stronger effect = lower value; B-score at 10 µM; hit rate 1.3% among 310,000;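 active = calcium-response B-score plate-corrected more than 3 library SD below zero, starting fluorescence within 5 deviations, no agonist response on first addition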;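 note: peak minus trough fluorescence over baseline after final BAM8-22 challenge near maximal dose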
MrgX1 PAM: human MrgX1 positive allosteric modulation, primary screen | B-score at 10 µM | AID 588675 | MrgX1-HEK293, Fluo-4 calcium flux, FDSS; stronger effect = higher value | hit rate 0.63% among 310,000 | Q96LB2;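 active = plate-corrected calcium response at least 3 library SD above typical, normal starting fluorescence, not activating the receptor alone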;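 note: compound read alongside a low EC10 to EC30 dose of BAM8-22 agonist; peak minus trough fluorescence over baseline measured at the second addition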
RGS4 block: inhibitors of human RGS4. P49798. HEK293 M3R/RGS4 inducible, Fluo-4 calcium flux; stronger effect = higher value; triggered by carbachol at its EC20. B-score at 10 µM. hit rate 0.45% among 310,000;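 active = B-score, a plate-corrected calcium signal, over three deviations above library mean, with baseline fluorescence within five deviations of library mean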;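 note: RGS4 expression induced by doxycycline in cells with stable M3 receptor; B-score is computed from the integrated fluorescence ratio over baseline after carbachol; higher B-score means a larger calcium signal and so more RGS4 inhibition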
Target sequence (P49798 whole entry, looked up): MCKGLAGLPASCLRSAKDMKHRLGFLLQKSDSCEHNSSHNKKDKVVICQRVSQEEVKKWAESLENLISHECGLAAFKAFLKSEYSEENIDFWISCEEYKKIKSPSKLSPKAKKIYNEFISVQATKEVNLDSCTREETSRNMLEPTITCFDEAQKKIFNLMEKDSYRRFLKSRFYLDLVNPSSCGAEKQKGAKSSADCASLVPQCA
RGS4 act valid: confirmation of RGS4 activators | AID 602282 | shares compounds with RGS4 act | inhibition, % at 10 µM | hit rate 89% among 1,100 | HEK293 M3R/RGS4 inducible, carbachol calcium flux Fluo4;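 active = inhibition above 3 SD of the buffer control wells, cut at about 41% in these data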;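 note: signal is the integrated peak-minus-minimum Fluo4 fluorescence over baseline ratio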
M3R Ca counter: activity in cells without induced RGS4 expression | shares compounds with RGS4 act | HEK293 M3R non-induced RGS4, Fluo4 calcium flux; after carbachol challenge at its EC90 | inhibition, % at 10 µM | hit rate 82% among 1,100;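 active = inhibition exceeding 3 SD of buffer-only control wells, cut at about 26% in these data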;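 note: percent drop in integrated peak-minus-baseline over baseline Fluo4 ratio after carbachol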
Starred values were filed as active, the others as inactive; i = inactive; / = no result shown.

SMILES | RGS4 act | MrgX1 agonist | MrgX1 antagonist | MrgX1 PAM | RGS4 block | RGS4 act valid | M3R Ca counter
COc1ccccc1C(CNC(=O)c1cccc(NS(=O)(=O)c2ccc(C)c(F)c2)c1)N(C)C (configuration not stated) | -8.4* | i | i | i | i | 77* | 55*
Cc1ccc(C(=O)N/N=C/C=C/c2ccccc2)o1 | i | i | -7* | i | i | / | /
Cc1cc(C)c2c(CN3CCN(Cc4ccc5c(c4)OCO5)CC3)cc(=O)oc2c1C | -7.7* | i | i | i | i | 76* | 28*
Cc1cc(C)n(S(=O)(=O)c2ccc3ccccc3c2)n1 | -7.9* | i | i | i | i | 76* | 84*
Cc1ccc(CNc2nc(-c3cccnc3)nc3ccccc23)cc1 | i | i | i | i | i | / | /
CC(C)CCNc1nc(N)c([N+](=O)[O-])c(NCCO)n1 | i | i | i | i | i | / | /
c1ccc(OCc2ccc(CCCN3CCOCC3)cc2)cc1 | -8.1* | i | i | i | i | 58* | 84*
CCN1CCN(c2nc(-c3ccccc3)c3ccccc3n2)CC1 | -8.6* | i | i | i | i | 82* | 40*
CS(=O)(=O)N(CC(=O)NCc1ccccc1Cl)c1cccc([N+](=O)[O-])c1 | i | i | i | i | i | / | /
O=C1CSC2(C(=O)N3CCCc4cccc2c43)N1c1cccc(C(F)(F)F)c1 (configuration not stated) | -8.2* | i | i | i | i | 90* | 76*
Cc1ccccc1C(=O)N1CCC(n2nccc2NC(=O)CCOc2ccccc2)CC1 | i | i | i | i | i | / | /
O=C(NCc1ccccn1)Nc1ccccc1F | i | i | i | i | i | / | /
CS(=O)(=O)N(CC(=O)NCc1ccccc1)c1ccc(Cl)cc1 | i | i | i | i | i | / | /
CCCN(CCC)CCCOC(=O)c1ccc(Cl)cc1Cl | -8.3* | i | i | i | i | 70* | 84*
Oc1ccc(Nc2nc(N3CCCC3)c3ccccc3n2)cc1 | -8.2* | i | i | i | i | 91* | 65*
Cn1c(SCCOc2ccccc2F)nc2ccccc2c1=O | -7.8* | i | i | i | i | 92* | 81*
CC(C(=O)Nc1sc2c(c1C(=O)NCc1ccco1)CCCC2)N1C(=O)c2ccccc2C1=O (configuration not stated) | i | i | i | i | i | / | /
Cc1ccc2c(CN3CCN(Cc4ccc5c(c4)OCO5)CC3)cc(=O)oc2c1C | -8.7* | i | i | i | i | 0 | 0
CC[C@]1(c2ccccc2)C(=O)N(C(=O)OC)N1C(=O)OC | i | i | i | i | i | / | /
Clc1ccc(OCCCCCN2CCCC2)c(Br)c1 | -8* | i | i | i | i | 89* | 84*
COc1ccccc1NC(=S)N1CC(C)(C)C1=O | i | i | i | i | i | / | /
O=C(NC1CCCC1)c1cc2nc(-c3ccccc3)cc(-c3ccccc3)n2n1 | -7.7* | i | i | i | i | 82* | 84*
COc1ccc(C2=NOC(Cn3nc(C(=O)NCc4cccc(C(F)(F)F)c4)cc3-c3ccccc3)C2)cc1 (configuration not stated) | i | i | i | i | i | / | /
O=C(NCC1CCN(c2ccc(S(=O)(=O)N3CCOCC3)cc2)CC1)c1cccc(Cl)c1 | -8.1* | i | i | i | i | 90* | 92*
CCNC(=O)c1ccccc1SCc1ccccc1 | i | i | i | i | i | / | /
SMILES | RGS4 act | MrgX1 agonist | MrgX1 antagonist | MrgX1 PAM | RGS4 block | RGS4 act valid | M3R Ca counter
Cc1ccccc1C(=NCCCN(C)C)c1ccccc1C | -9.3* | i | i | i | i | 88* | 56*
CN(C)C(=O)CSc1nnc(-c2cc(-c3cccs3)nc3ccccc23)o1 | -8.3* | i | i | i | i | 76* | 45*
COC(=O)c1cc(NC(=O)CSc2nnc(N)s2)ccc1Cl | -14* | i | i | i | i | 0 | 0
COc1cc(C(=S)N2CCOCC2)cc(OC)c1OC(=O)c1cccc(C)c1 | i | i | i | i | i | / | /
COc1ccc(CCNC(=O)C(=O)NCC2CCCN2S(=O)(=O)c2cc(C)ccc2C)cc1 (configuration not stated) | -9.5* | i | i | i | i | 74* | 26*
O=C(CN1C(=O)/C(=C/c2ccccc2)Sc2ccccc21)NCCCN1CCOCC1 | i | i | i | i | i | / | /
CC[N+](C)(C)CC/C=C1/c2ccccc2Sc2ccc(Cl)cc21 | -12* | i | i | i | i | 94* | 93*
C=CCNC(=O)COC(=O)C1CCN(S(=O)(=O)c2ccc3c(c2)OCCO3)CC1 | i | i | i | i | i | / | /
CC(=O)NNC(=O)c1[nH]c2ccc(Cl)cc2c1-c1ccccc1 | i | i | i | i | i | / | /
CC(C)NS(=O)(=O)c1ccc(CCC(=O)N2CCc3ccccc3C2)cc1 | -7.5* | i | i | i | i | 0 | 0
CN(CC1CCCO1)S(=O)(=O)c1ccc(C(=O)Nc2nnc(-c3ccccc3)o2)cc1 (configuration not stated) | i | i | i | i | i | / | /
COCCSc1ccccc1C(=O)Nc1cc([N+](=O)[O-])ccc1OC | i | i | i | i | i | / | /
Cc1ccc(NC(=O)c2cnc(N3CCN(c4ccccn4)CC3)c3ccccc23)c(Br)c1 | -11* | i | i | i | i | 91* | 76*
S=C(NCc1ccco1)N1CCN(C(c2ccccc2)c2ccccc2)CC1 | -9.8* | i | i | i | i | 66* | 0
CC(=O)Nc1cccc(-c2nc3ccccc3[nH]2)c1 | i | i | i | i | i | / | /
COc1ccc(Cl)cc1S(=O)(=O)N1CCCC(C(=O)NCc2ccccn2)C1 (configuration not stated) | i | i | i | i | i | / | /
CCN(CC#CCC(O)(c1ccccc1)C1CCCC1)C(C)C (configuration not stated) | -7.4* | i | i | i | i | / | /
N#Cc1c(N2CCN(C(=O)c3ccco3)CC2)nc(-c2ccccc2)c2c1CCCC2 | -8.2* | i | i | i | i | 91* | 48*
Cc1ccc(NC(=O)c2cc(C(C)(C)C)nn2Cc2ccccc2)cc1 | -7.6* | i | i | i | i | 95* | 82*

Bioassay records as filed in PubChem BioAssay.
